The values that follow come from ChEMBL document CHEMBL3124808, “C-peptide inhibitors of Ebola virus glycoprotein-mediated cell entry: effects of conjugation to cholesterol and side chain-side chain crosslinking” (Bioorg Med Chem Lett, 2013).

Calls of active or inactive are those of the source. No cut-off for these calls is given here. Where a SMILES comes first, the peptide text is derived from it. The star is where a group is joined. X1 = CC(C)CCC[C@@H](C)[C@H]1CC[C@H]2[C@@H]3CC=C4C[C@@H](OC(=O)C*)CC[C@]4(C)[C@H]3CC[C@]12C

Holding throughout (type): cell-based
Data set [1] deals with Vero. The data set is described as follows: Inhibition of Vesicular stomatitis virus envelope glycoprotein G-mediated viral entry in African green monkey Vero cells at 40 uM incubated for 1 hr prior to viral addition measured after 1 hr by fluorescence microscopy relative to control.
For data set [2], the system named is Vero. Nature of the data set: Cytotoxicity against African green monkey Vero cells at 40 uM by Cyto Tox Glo assay. The settings on record: chlorocebus sabaeus. Put shortly:
(§1)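 Vero cells exposed to peptide were scored for tolerance by visual inspection and by a commercial cell viability assay.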

The target of data set [3] is T1, Envelope glycoprotein (Zaire ebolavirus (strain Mayinga-76) (ZEBOV) (Zaire Ebola virus)) (UniProt Q05320).
T1 sequence (whole entry): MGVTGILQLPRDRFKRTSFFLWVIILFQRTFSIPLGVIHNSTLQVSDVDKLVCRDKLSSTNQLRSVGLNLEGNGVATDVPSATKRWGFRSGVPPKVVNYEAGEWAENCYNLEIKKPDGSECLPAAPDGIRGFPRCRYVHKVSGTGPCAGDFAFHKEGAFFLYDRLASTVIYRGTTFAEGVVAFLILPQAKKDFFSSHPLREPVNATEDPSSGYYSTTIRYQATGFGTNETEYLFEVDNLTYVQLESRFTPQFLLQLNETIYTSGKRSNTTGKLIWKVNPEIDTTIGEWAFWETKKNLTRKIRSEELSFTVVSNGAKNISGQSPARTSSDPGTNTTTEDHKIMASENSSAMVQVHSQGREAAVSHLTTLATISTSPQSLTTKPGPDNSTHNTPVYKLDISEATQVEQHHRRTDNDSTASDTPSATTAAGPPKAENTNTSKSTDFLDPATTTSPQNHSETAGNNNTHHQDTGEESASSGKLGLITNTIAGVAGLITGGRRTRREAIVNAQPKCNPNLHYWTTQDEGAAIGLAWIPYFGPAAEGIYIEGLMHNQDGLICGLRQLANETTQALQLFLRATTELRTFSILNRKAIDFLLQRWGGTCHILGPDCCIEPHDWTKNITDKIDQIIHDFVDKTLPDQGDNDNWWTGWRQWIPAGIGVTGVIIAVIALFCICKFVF
The data set is described as follows: Inhibition of Vesicular stomatitis virus particle bearing EBOV glycoprotein-mediated viral entry in African green monkey Vero cells at 40 uM incubated for 1 hr prior to viral addition measured after 1 hr by fluorescence microscopy relative to control. Put shortly:
(§2)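 Vero host cells were infected with VSV particles bearing the EBOV glycoprotein in place of G, with a matrix protein–eGFP fusion. Primary infection events were quantified by fluorescence confocal microscopy, and inhibition was expressed as fold or percent reduction in infection versus control.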

For data set [4], the target named is T1, Envelope glycoprotein (Zaire ebolavirus (strain Mayinga-76) (ZEBOV) (Zaire Ebola virus)). Nature of the data set: Inhibition of Vesicular stomatitis virus particle bearing EBOV glycoprotein-mediated viral entry in African green monkey Vero cells incubated for 1 hr prior to viral addition measured after 1 hr by fluorescence microscopy relative to control. Put shortly:
as §2

Data set [5] relates to Vero. The data set is described as follows: Cytotoxicity against African green monkey Vero cells at 30 to 40 uM by Cyto Tox Glo assay. The settings on record: chlorocebus sabaeus. Put shortly:
as §1

Data set [6] concerns Vero. The data set is described as follows: Inhibition of Vesicular stomatitis virus envelope glycoprotein G-mediated viral entry in African green monkey Vero cells at >10 uM incubated for 1 hr prior to viral addition measured after 1 hr by fluorescence microscopy relative to control.
Data set [7] deals with Vero. The data set is described as follows: Inhibition of Vesicular stomatitis virus envelope glycoprotein G-mediated viral entry in African green monkey Vero cells at 10 uM incubated for 1 hr prior to viral addition measured after 1 hr by fluorescence microscopy relative to control.
Data set [8] addresses T1, Envelope glycoprotein (Zaire ebolavirus (strain Mayinga-76) (ZEBOV) (Zaire Ebola virus)). Nature of the data set: Inhibition of Vesicular stomatitis virus particle bearing EBOV glycoprotein-mediated viral entry in African green monkey Vero cells at 20 uM incubated for 1 hr prior to viral addition measured after 1 hr by fluorescence microscopy relative to control. Put shortly:
as §2

For data set [9] the target is unchanged. Nature of the data set: Inhibition of Vesicular stomatitis virus particle bearing EBOV glycoprotein-mediated viral entry in African green monkey Vero cells at >20 uM incubated for 1 hr prior to viral addition measured after 1 hr by fluorescence microscopy relative to control. The procedure, abridged:
as §2

The subject of data set [10] is Vero. Nature of the data set: Cytotoxicity against African green monkey Vero cells at >15 uM by Cyto Tox Glo assay. The settings on record: chlorocebus sabaeus.
Data set [11] relates to Vero. Nature of the data set: Inhibition of Vesicular stomatitis virus envelope glycoprotein G-mediated viral entry in African green monkey Vero cells incubated for 1 hr prior to viral addition measured after 1 hr by fluorescence microscopy relative to control.
For data set [12], the target named is T1, Envelope glycoprotein (Zaire ebolavirus (strain Mayinga-76) (ZEBOV) (Zaire Ebola virus)). Nature of the data set: Inhibition of Vesicular stomatitis virus particle bearing EBOV glycoprotein-mediated viral entry in African green monkey Vero cells at 75 uM incubated for 1 hr prior to viral addition measured after 1 hr by fluorescence microscopy relative to control.

With `CC[C@H](C)[C@H](NC(=O)CNC(=O)[C@H](CO)NC(=O)CNC(=O)[C@H](CCCNC(=N)N)NC(=O)[C@H](CCCNC(=N)N)NC(=O)[C@H](CCCNC(=N)N)NC(=O)[C@H](CCC(N)=O)NC(=O)[C@H](CCCNC(=N)N)NC(=O)[C@H](CCCNC(=N)N)NC(=O)[C@H](CCCCN)NC(=O)[C@H](CCCCN)NC(=O)[C@H](CCCNC(=N)N)NC(=O)CNC(=O)[C@H](Cc1ccc(O)cc1)NC(C)=O)C(=O)N[C@@H](CCC(=O)O)C(=O)N1CCC[C@H]1C(=O)N[C@@H](Cc1cnc[nH]1)C(=O)N[C@@H](CC(=O)O)C(=O)N[C@@H](Cc1c[nH]c2ccccc12)C(=O)N[C@H](C(=O)N[C@@H](CCCCN)C(=O)N[C@H]1CSCC(=O)NCCC[C@@H](C(=O)N[C@@H](CCCCN)C(=O)N[C@H](C(=O)N[C@@H](CC(=O)O)C(=O)N[C@@H](CCC(N)=O)C(=O)N[C@H](C(=O)N[C@H](C(=O)N[C@@H](Cc2cnc[nH]2)C(=O)N[C@@H](CC(=O)O)C(=O)N[C@@H](Cc2ccccc2)C(=O)N[C@H](C(=O)N[C@@H](CC(=O)O)C(=O)N[C@@H](CCCCN)C(=O)O)C(C)C)[C@@H](C)CC)[C@@H](C)CC)[C@@H](C)CC)NC(=O)[C@H]([C@@H](C)O)NC(=O)[C@H]([C@@H](C)CC)NC1=O)[C@@H](C)O`, the inhibition in the data set with Vero [1] was 80%; in data set [3], 99%. Also, in the data set on Vero [2], the Activity result is “Non-toxic”.
Turning to `CC(C)CCC[C@@H](C)[C@H]1CC[C@H]2[C@@H]3CC=C4C[C@@H](O)CC[C@]4(C)[C@H]3CC[C@]12C`, the inhibition entry in [4] is “Active”.
In the data set on Vero [5], `CC[C@H](C)[C@H](N)C(=O)N[C@@H](CCC(=O)O)C(=O)N1CCC[C@H]1C(=O)N[C@@H](Cc1cnc[nH]1)C(=O)N[C@@H](CC(=O)O)C(=O)N[C@@H](Cc1c[nH]c2ccccc12)C(=O)N[C@H](C(=O)N[C@@H](CCCCN)C(=O)N[C@@H](CC(N)=O)C(=O)N[C@H](C(=O)N[C@H](C(=O)N[C@@H](CC(=O)O)C(=O)N[C@@H](CCCCN)C(=O)N[C@H](C(=O)N[C@@H](CC(=O)O)C(=O)N[C@@H](CCC(N)=O)C(=O)N[C@H](C(=O)N[C@H](C(=O)N[C@@H](Cc1cnc[nH]1)C(=O)N[C@@H](CC(=O)O)C(=O)N[C@@H](Cc1ccccc1)C(=O)N[C@H](C(=O)N[C@@H](CC(=O)O)C(=O)N[C@@H](CCCCN)C(=O)NCC(=O)N[C@@H](CO)C(=O)NCC(=O)N[C@@H](CCCCN)C(=O)N[C@@H](CCCCN)C(=O)N[C@@H](CCCCN)C(=O)N[C@@H](CCCCN)C(=O)N[C@@H](CSCC(=O)O[C@H]1CC[C@@]2(C)C(=CC[C@H]3[C@@H]4CC[C@H]([C@H](C)CCCC(C)C)[C@@]4(C)CC[C@@H]32)C1)C(=O)O)C(C)C)[C@@H](C)CC)[C@@H](C)CC)[C@@H](C)CC)[C@H](C)O)[C@@H](C)CC)[C@@H](C)O` yielded an Activity of 20%. The values for the inhibition in the data set with Vero [6] and in the data set on Vero [7] were greater than 99% and 90%, respectively. Besides, the inhibition result in [8] is “Active”. Further, the Ratio in data set [3] was found to be 1000.
`CC(C)CCC[C@@H](C)[C@H]1CC[C@H]2[C@@H]3CC=C4C[C@@H](OC(=O)CSC[C@H](NC(=O)CNC(=O)[C@H](CO)NC(=O)CNC(=O)[C@H](CCCCN)NC(=O)[C@H](CCCCN)NC(=O)[C@H](CCCCN)NC(=O)[C@@H](N)CCCCN)C(=O)O)CC[C@]4(C)[C@H]3CC[C@]12C` (H-KKKKGSGC(X1)-OH) showed an inhibition in [9] greater than 90%. Further, the inhibition entry in data set [8] was “Active”.
On to `CC[C@H](C)[C@H](NC(=O)CNC(=O)[C@H](CO)NC(=O)CNC(=O)[C@H](CCCCN)NC(=O)[C@H](CCCCN)NC(=O)[C@H](CCCCN)NC(=O)[C@H](CCCCN)NC(=O)[C@@H](N)CSCC(=O)O[C@H]1CC[C@@]2(C)C(=CC[C@H]3[C@@H]4CC[C@H]([C@H](C)CCCC(C)C)[C@@]4(C)CC[C@@H]32)C1)C(=O)N[C@@H](CCC(=O)O)C(=O)N1CCC[C@H]1C(=O)N[C@@H](Cc1cnc[nH]1)C(=O)N[C@@H](CC(=O)O)C(=O)N[C@@H](Cc1c[nH]c2ccccc12)C(=O)N[C@H](C(=O)N[C@@H](CCCCN)C(=O)N[C@@H](CC(N)=O)C(=O)N[C@H](C(=O)N[C@H](C(=O)N[C@@H](CC(=O)O)C(=O)N[C@@H](CCCCN)C(=O)N[C@H](C(=O)N[C@@H](CC(=O)O)C(=O)N[C@@H](CCC(N)=O)C(=O)N[C@H](C(=O)N[C@H](C(=O)N[C@@H](Cc1cnc[nH]1)C(=O)N[C@@H](CC(=O)O)C(=O)N[C@@H](Cc1ccccc1)C(=O)N[C@H](C(=O)N[C@@H](CC(=O)O)C(=O)N[C@@H](CCCCN)C(=O)O)C(C)C)[C@@H](C)CC)[C@@H](C)CC)[C@@H](C)CC)[C@@H](C)O)[C@@H](C)CC)[C@@H](C)O`, for which the results for the inhibition with Vero [6] and with Vero [7] were greater than 99% and 90%, respectively. The Activity with Vero [2] is 20%. Besides, the inhibition entry in data set [8] is “Active”. Moreover, the Ratio in [3] amounted to 1000.
Take `CC[C@H](C)[C@H](NC(=O)CNC(=O)[C@H](CO)NC(=O)CNC(=O)[C@H](CCCNC(=N)N)NC(=O)[C@H](CCCNC(=N)N)NC(=O)[C@H](CCCNC(=N)N)NC(=O)[C@H](CCC(N)=O)NC(=O)[C@H](CCCNC(=N)N)NC(=O)[C@H](CCCNC(=N)N)NC(=O)[C@H](CCCCN)NC(=O)[C@H](CCCCN)NC(=O)[C@H](CCCNC(=N)N)NC(=O)CNC(=O)[C@H](Cc1ccc(O)cc1)NC(C)=O)C(=O)N[C@@H](CCC(=O)O)C(=O)N1CCC[C@H]1C(=O)N[C@@H](Cc1cnc[nH]1)C(=O)N[C@@H](CC(=O)O)C(=O)N[C@@H](Cc1c[nH]c2ccccc12)C(=O)N[C@H](C(=O)N[C@@H](CCCCN)C(=O)N[C@@H](CC(N)=O)C(=O)N[C@H](C(=O)N[C@H](C(=O)N[C@H]1CSCC(=O)NCCC[C@H](C(=O)N[C@@H](CCC(N)=O)C(=O)N[C@H](C(=O)N[C@H](C(=O)N[C@@H](Cc2cnc[nH]2)C(=O)N[C@@H](CC(=O)O)C(=O)N[C@@H](Cc2ccccc2)C(=O)N[C@H](C(=O)N[C@@H](CC(=O)O)C(=O)N[C@@H](CCCCN)C(=O)O)C(C)C)[C@@H](C)CC)[C@@H](C)CC)NC(=O)[C@H]([C@@H](C)CC)NC(=O)[C@H](CCCCN)NC1=O)[C@@H](C)O)[C@@H](C)CC)[C@@H](C)O`: the inhibition result (in data set [4]; with Vero [11]) was “Active” each time. Besides, the Activity entry with Vero [10] is recorded as “Toxic”.
As to `CC[C@H](C)[C@H](NC(=O)CNC(=O)[C@H](CO)NC(=O)CNC(=O)[C@H](CCCNC(=N)N)NC(=O)[C@H](CCCNC(=N)N)NC(=O)[C@H](CCCNC(=N)N)NC(=O)[C@H](CCC(N)=O)NC(=O)[C@H](CCCNC(=N)N)NC(=O)[C@H](CCCNC(=N)N)NC(=O)[C@H](CCCCN)NC(=O)[C@H](CCCCN)NC(=O)[C@H](CCCNC(=N)N)NC(=O)CNC(=O)[C@@H](N)Cc1ccc(O)cc1)C(=O)N[C@@H](CCC(=O)O)C(=O)N1CCC[C@H]1C(=O)N[C@@H](Cc1cnc[nH]1)C(=O)N[C@@H](CC(=O)O)C(=O)N[C@@H](Cc1c[nH]c2ccccc12)C(=O)N[C@H](C(=O)N[C@@H](CCCCN)C(=O)N[C@@H](CC(N)=O)C(=O)N[C@H](C(=O)N[C@H](C(=O)N[C@@H](CC(=O)O)C(=O)N[C@@H](CCCCN)C(=O)N[C@H](C(=O)N[C@@H](CC(=O)O)C(=O)N[C@@H](CCC(N)=O)C(=O)N[C@H](C(=O)N[C@H](C(=O)N[C@@H](Cc1cnc[nH]1)C(=O)N[C@@H](CC(=O)O)C(=O)N[C@@H](Cc1ccccc1)C(=O)N[C@H](C(=O)N[C@@H](CC(=O)O)C(=O)N[C@@H](CCCCN)C(=O)O)C(C)C)[C@@H](C)CC)[C@@H](C)CC)[C@@H](C)CC)[C@@H](C)O)[C@@H](C)CC)[C@@H](C)O`, in data set [12], the inhibition is 99%.

As a reminder, the inhibition is the change of the read-out against control, counted positive when it falls.
